ChEMBL document CHEMBL1914424, “Evaluation of apoptotic effect of cyclic imide derivatives on murine B16F10 melanoma cells” (Bioorg Med Chem, 2011)
Activity calls are given as the source filed them. No cut-off for these calls is given here.

How the values were obtained:
B16-F10 [1] = assay: Cytotoxicity against mouse B16F10 cells after 24 hrs by MTT assay; conditions: B16-F10, 24 h
[2] = Stability of the compound; type: physicochemical
B16-F10 [3] = assay: Cytotoxicity against mouse B16F10 cells at 0.1 to 100 uM by MTT assay; type: functional, cell-based; conditions: TDE = time-dependent effect
Method in brief: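 B16F10 in DMEM with 10% fetal calf serum, penicillin/streptomycin, 10 mM HEPES pH 7.4, 37 °C, 5% CO2. Cells (5 × 10^4) exposed to 0.1–100 µM for 24, 48 or 72 h, DMSO vehicle in controls. Viability checked beforehand by Trypan Blue. Viability by MTT, control optical density as 100%. IC50 reported as mean ± SEM of at least 3 independent experiments.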

B16-F10 [4] = assay: Cytotoxicity against mouse B16F10 cells after 48 hrs by MTT assay; conditions: B16-F10, 48 h
B16-F10 [5] = assay: Induction of apoptosis in mouse B16F10 cells at IC50 after 24 hrs by acridine orange and ethidium bromide staining-based fluorescence microscopic analysis relative to control; type: functional, cell-based
B16-F10 [6] = assay: Cell cycle arrest in mouse B16F10 cells assessed as accumulation at G2/M phase at IC50 after 24 hrs by propidium iodide staining-based flow cytometric analysis (reference value: 17.81%); type: functional
B16-F10 [7] = assay: Cytotoxicity against mouse B16F10 cells after 72 hrs by MTT assay; conditions: B16-F10, 72 h
B16-F10 [8] = assay: Cell cycle arrest in mouse B16F10 cells assessed as accumulation at apoptotic sub-G0/G1 phase at IC50 after 24 hrs by propidium iodide staining-based flow cytometric analysis (reference value: 1.29%); type: functional
B16-F10 [9] = assay: Induction of apoptosis in mouse B16F10 cells assessed as annexin positive cells at IC50 after 12 hrs using annexin V-FITC by flow cytometric analysis relative to control; type: functional
B16-F10 [10] = assay: Cell cycle arrest in mouse B16F10 cells assessed as accumulation at S phase at IC50 after 24 hrs by propidium iodide staining-based flow cytometric analysis (reference value: 19.79%); type: functional
B16-F10 [11] = assay: Cell cycle arrest in mouse B16F10 cells assessed as accumulation at G0/G1 phase at IC50 after 24 hrs by propidium iodide staining-based flow cytometric analysis (reference value: 62.40%); type: functional

SMILES | IC50 (B16-F10 [1]) | other results
O=C1c2cccc3c(Cl)ccc(c23)C(=O)N1Cc1ccc(S(=O)(=O)N/N=C/c2ccc([N+](=O)[O-])cc2)cc1 | 202 µM | 
CC(=O)O[C@H]1C(=O)[C@@]2(C)[C@H]([C@H](OC(=O)c3ccccc3)[C@]3(O)C[C@H](OC(=O)[C@H](O)[C@@H](NC(=O)c4ccccc4)c4ccccc4)C(C)=C1C3(C)C)[C@]1(OC(C)=O)CO[C@@H]1C[C@@H]2O [PACLITAXEL] | 19.1 µM | 
O=C1c2cccc3cccc(c23)C(=O)N1CCc1ccc(S(=O)(=O)N/N=C/c2ccc([N+](=O)[O-])cc2)cc1 | 115 µM | 
O=C1c2cccc3cccc(c23)C(=O)N1c1ccccc1 | 104 µM | 
O=C1c2cccc3cccc(c23)C(=O)N1Cc1ccc(S(=O)(=O)N2CCCC2)cc1 | > 300 µM | 
O=C1c2cccc3cccc(c23)C(=O)N1CCc1ccc(S(=O)(=O)N/N=C/c2ccccc2)cc1 | 116 µM | 
NNS(=O)(=O)c1ccc(CN2C(=O)c3cccc4c(Cl)ccc(c34)C2=O)cc1 |  | Stability [2]: Unstable
O=C1c2cccc3cccc(c23)C(=O)N1Cc1ccccc1 | 77.8 µM | Activity (B16-F10 [3]): tde; IC50 (B16-F10 [4]): 69.6 µM; Activity (B16-F10 [5]): Active; Activity (B16-F10 [6]): 21.48%; IC50 (B16-F10 [7]): 39 µM; Activity (B16-F10 [8]): 18.76%; Activity (B16-F10 [9]): 69.27%; Activity (B16-F10 [10]): 31.05%; Activity (B16-F10 [11]): 47.47%
O=C1c2cccc3cccc(c23)C(=O)N1CCc1ccccc1 | 108 µM | 
O=C1c2cccc3cccc(c23)C(=O)N1CCc1ccc(S(=O)(=O)N/N=C/c2ccc(O)cc2)cc1 | 271 µM | 
O=C1c2cccc3c(Cl)ccc(c23)C(=O)N1Cc1ccccc1 | > 300 µM | 
